In general, Tmax refers to the time at which the peak concentration occurs. By IC50 is commonly meant the concentration needed to halve the response being measured. Usually EC50 stands for the concentration that produces a half-maximal response.

The source made the active and inactive calls. No cut-off for these calls is given here.

Data set [1] is described as follows: Reduction in TMPRSS2 gene expression in human VCaP cells xenografted in SCID mouse tumor tissue assessed as reduction in mRNA level at 10 mg/kg, po for 3 days measured after 3 hrs of treatment by […]. The format is functional. Conditions: 72 h, time 3 day. The procedure, abridged:
(§1)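 VCaP xenograft-bearing SCID mice dosed orally at 10 mg/kg daily for 3 days; tumors taken 3 h after the last dose. PSA, TMPRSS2 and FKBP5 mRNA measured by TaqMan qRT-PCR, comparative CT normalized to GAPDH and to vehicle control.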

In data set [2] the test system is VCaP. The data set is described as follows: Suppression of PSA gene expression in human VCaP cells assessed as mRNA level treated for 24 hrs by qRT-PCR analysis. Type of data set: functional, cell-based. Conditions: dose 1-1000 nM. The procedure, abridged: (§2)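 VCaP and LNCaP cells treated 24 h; PSA (KLK3) and TMPRSS2 mRNA quantified by TaqMan qRT-PCR, comparative CT method relative to GAPDH and then vehicle control.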
(In general: Real-time PCR tracks product formation cycle by cycle.)

For data set [3], the system named is Mus musculus. Nature of the data set: Reduction in AR protein level in human VCaP cells xenografted in SCID mouse tumor tissue at 10 mg/kg, po for 3 days measured after 3 to 24 hrs of treatment by Western blot analysis. The format is functional, organism-based. Particulars: time 3.0 day. A digest of the protocol:
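SCID mice with VCaP xenografts gavaged 10 mg/kg daily for 3 days; tumors collected at 3, 6 and 24 h after the last dose for Western blot of AR, GAPDH as loading control.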
A general note: Xenograft models place foreign cells or tissue in a host animal.

The test system of data set [4] is Mus musculus. Nature of the data set: Reduction in AR protein level in tumor of human VCaP cells xenografted in SCID mouse at 20 mg/kg, po single dose measured after 24 hrs by Western blot analysis. The format is functional, organism-based. The procedure, abridged:
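SCID mice bearing VCaP xenografts given one oral dose of 20 mg/kg; tumors harvested at 6 and 24 h after dosing and AR protein measured by Western blot with GAPDH loading control.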

Data set [5] is described as follows: Tmax in ICR mouse at 5 mg/kg, po measured up to 24 hrs by LC-MS/MS analysis. Conditions: in vivo. The format is ADME, organism-based. A digest of the protocol: (§3)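 Male ICR mice, single oral gavage (3 or 5 mg/kg) in 5% DMSO/10% solutol/85% saline, three mice per group. Separate IV tail-vein bolus group (1 or 2 mg/kg) in the same vehicle. Blood sampled at 0.083–24 h, one sample per mouse, plasma diluted threefold and analysed by LC–MS/MS; noncompartmental parameters.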

The test system of data set [6] is LNCaP. The data set is described as follows: Growth inhibition of human LNCaP cells assessed as cell viability measured after 4 days in presence of R1881 by WST-8 assay. Type of data set: functional, cell-based. Particulars: 96 h. A digest of the protocol: (§4)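 LNCaP and VCaP cells exposed to compounds for 4 days in charcoal-stripped medium containing 0.1 nM R1881; viability read by WST-8 assay.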
In general terms: Formazan colour is commonly taken as a measure of viable cells.

The subject of data set [7] is LNCaP. Nature of the data set: Suppression of TMPRSS2 gene expression in human LNCaP cells assessed as mRNA level treated for 24 hrs by qRT-PCR analysis. The format is functional, cell-based. Conditions: dose 1-1000 nM. The procedure, abridged:
as §2

The subject of data set [8] is VCaP. The data set is described as follows: Antitumor activity against human VCaP cells xenografted in SCID mouse assessed as tumor growth inhibition at 40 mg/kg, po measured on day 21 relative to control. Conditions: 504 h, read-out: TGI. The format is functional. A digest of the protocol:
(§5)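 Male CB17 SCID mice implanted s.c. with 5 × 10⁶ VCaP cells in Matrigel; at average tumor volume 150 mm³, size-matched and randomized, seven per group. Oral gavage daily for 21 days in 100% PEG200. Tumors measured 2–3 times weekly, volume = length × width²/2; TGI (%) = (Vc − Vt)/(Vc − Vo) × 100 using group medians at start and end.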

The target of data set [9] is Protein cereblon/Androgen receptor (Homo sapiens, UniProt P10275+Q96SW2). The data set is described as follows: Protac activity at CRBN/AR in human VCaP cells assessed as induction of AR degradation measured after 24 hrs by western blot analysis.
Chain of Protein cereblon/Androgen receptor (P10275 whole entry): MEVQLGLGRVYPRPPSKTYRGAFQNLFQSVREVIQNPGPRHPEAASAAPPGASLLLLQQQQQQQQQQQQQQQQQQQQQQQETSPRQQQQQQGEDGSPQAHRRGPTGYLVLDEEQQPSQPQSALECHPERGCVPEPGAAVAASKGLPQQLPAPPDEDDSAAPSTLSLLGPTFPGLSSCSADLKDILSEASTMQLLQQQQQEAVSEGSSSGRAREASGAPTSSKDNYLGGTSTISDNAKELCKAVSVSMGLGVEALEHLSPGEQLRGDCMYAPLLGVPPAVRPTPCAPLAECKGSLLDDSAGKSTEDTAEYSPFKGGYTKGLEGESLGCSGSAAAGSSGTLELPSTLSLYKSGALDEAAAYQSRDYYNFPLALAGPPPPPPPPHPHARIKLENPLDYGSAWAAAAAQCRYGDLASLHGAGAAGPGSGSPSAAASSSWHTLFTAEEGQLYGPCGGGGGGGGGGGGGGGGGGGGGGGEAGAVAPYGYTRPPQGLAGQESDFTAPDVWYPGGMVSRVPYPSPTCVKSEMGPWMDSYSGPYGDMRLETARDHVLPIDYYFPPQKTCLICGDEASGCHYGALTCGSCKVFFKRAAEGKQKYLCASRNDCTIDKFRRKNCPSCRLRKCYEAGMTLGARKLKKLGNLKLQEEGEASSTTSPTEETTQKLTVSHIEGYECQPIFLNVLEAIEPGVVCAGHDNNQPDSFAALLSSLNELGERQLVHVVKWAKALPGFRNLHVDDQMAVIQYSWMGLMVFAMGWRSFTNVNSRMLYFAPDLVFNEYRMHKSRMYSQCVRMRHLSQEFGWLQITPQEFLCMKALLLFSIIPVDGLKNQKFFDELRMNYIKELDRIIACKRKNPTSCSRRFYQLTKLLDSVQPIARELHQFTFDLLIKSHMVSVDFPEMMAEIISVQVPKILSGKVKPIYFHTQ
Chain of Protein cereblon/Androgen receptor (Q96SW2 whole entry): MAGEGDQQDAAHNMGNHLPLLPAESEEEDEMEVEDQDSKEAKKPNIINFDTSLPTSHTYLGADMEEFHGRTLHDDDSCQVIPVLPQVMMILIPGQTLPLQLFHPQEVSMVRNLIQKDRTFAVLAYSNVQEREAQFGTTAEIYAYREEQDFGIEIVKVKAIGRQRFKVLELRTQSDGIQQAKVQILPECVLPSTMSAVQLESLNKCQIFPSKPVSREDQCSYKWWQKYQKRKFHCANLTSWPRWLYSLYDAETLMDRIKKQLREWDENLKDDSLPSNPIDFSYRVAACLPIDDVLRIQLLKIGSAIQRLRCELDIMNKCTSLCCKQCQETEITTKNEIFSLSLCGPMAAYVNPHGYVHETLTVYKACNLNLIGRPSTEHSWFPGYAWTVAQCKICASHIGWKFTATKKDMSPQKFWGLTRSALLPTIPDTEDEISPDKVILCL
For data set [10], the system named is VCaP. Nature of the data set: Growth inhibition of human VCaP cells assessed as cell viability measured after 4 days in presence of R1881 by WST-8 assay. Type of data set: functional, cell-based. Particulars: 96 h. A digest of the protocol: as §4
The nature of data set [11]: Oral bioavailability in ICR mouse at 5 mg/kg measured up to 24 hrs by LC-MS/MS analysis. The format is ADME, organism-based. Particulars: in vivo. A digest of the protocol: as §3
Data set [12] deals with LNCaP. The data set is described as follows: Suppression of PSA gene expression in human LNCaP cells assessed as mRNA level treated for 24 hrs by qRT-PCR analysis. Conditions: dose 1-1000 nM. Type of data set: functional, cell-based. A digest of the protocol:
as §2

Data set [13] has as its system VCaP. Nature of the data set: Suppression of TMPRSS2 gene expression in human VCaP cells assessed as mRNA level treated for 24 hrs by qRT-PCR analysis. Type of data set: functional, cell-based. Particulars: dose 1-1000 nM. A digest of the protocol: as §2
Data set [14] is described as follows: Drug uptake in human VCaP cells xenografted in SCID mouse tumor tissue at 20 mg/kg, po single dose measured after 6 hrs by LC-MS/MS analysis. The format is ADME, organism-based, Neoplasm. Conditions: in vivo. The procedure, abridged: (§6)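 Single oral gavage, 20 mg/kg in 100% PEG200, to male SCID mice bearing one VCaP tumor each (about 200 mm³). Plasma and tumor taken at 6 and 24 h, three mice per time point. Tumors frozen, ground in liquid nitrogen, homogenized in water/acetonitrile 4:1, precipitated with cold acetonitrile; analysis by positive-ion MRM LC–MS/MS.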

Data set [15] in a line: Drug uptake in human VCaP cells xenografted in SCID mouse tumor tissue at 20 mg/kg, po single dose measured after 24 hrs by LC-MS/MS analysis. Type of data set: ADME, organism-based, Neoplasm. Conditions: in vivo. A digest of the protocol: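 Male CB17 SCID mice carried subcutaneous VCaP xenografts, implanted as 5 × 10⁶ cells in Matrigel, grown to about 200 mm³. Mice received a single oral gavage of 20 mg/kg in 100% PEG200. Tumors were collected at 6 and 24 h, three mice per time point, and frozen. They were homogenized in water/acetonitrile 4:1, protein-precipitated with cold acetonitrile, and assayed by LC-MS/MS (positive-ion MRM). Values are mean ± SD.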

The nature of data set [16]: Plasma concentration in human VCaP cells xenografted in SCID mouse at 20 mg/kg, po single dose measured after 6 hrs by LC-MS/MS analysis. Type of data set: ADME, organism-based. A digest of the protocol:
as §6

Data set [17] in a line: Toxicity in SCID mouse xenografted with human VCaP cells assessed as weight loss at 40 mg/kg, po measured on day 21. Type of data set: organism-based. Particulars: in vivo. A digest of the protocol: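 Male CB17 SCID mice bearing s.c. VCaP xenografts, randomized at about 150 mm³ (seven per group), gavaged daily for 21 days in 100% PEG200; body weights recorded 2–3 times per week to follow maximum weight loss.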

For data set [18], the system named is VCaP. Nature of the data set: Antitumor activity against human VCaP cells xenografted in SCID mouse assessed as tumor growth inhibition at 10 mg/kg, po measured on day 21 relative to control. Type of data set: functional. Particulars: 504 h, read-out: TGI. A digest of the protocol: as §5
Data set [19] relates to VCaP. Nature of the data set: Antitumor activity against human VCaP cells xenografted in SCID mouse assessed as tumor growth inhibition at 20 mg/kg, po measured on day 21 relative to control. The format is functional. Conditions: 504 h, read-out: TGI. The procedure, abridged: as §5
The nature of data set [20]: Plasma concentration in human VCaP cells xenografted in SCID mouse at 20 mg/kg, po single dose measured after 24 hrs by LC-MS/MS analysis. Type of data set: ADME, organism-based. The procedure, abridged: as §6
Data set [21] can be described thus: Reduction in PSA gene expression in human VCaP cells xenografted in SCID mouse tumor tissue assessed as reduction in mRNA level at 10 mg/kg, po for 3 days measured after 3 hrs of treatment by […]. The format is functional. Conditions: 72 h, time 3 day. A digest of the protocol: as §1
Data set [22] in a line: Reduction in FKBPS gene expression in human VCaP cells xenografted in SCID mouse tumor tissue assessed as reduction in mRNA level at 10 mg/kg, po for 3 days measured after 3 hrs of treatment by […]. Type of data set: functional. Particulars: 72 h, time 3 day. A digest of the protocol: as §1

Regarding `CC1(C)[C@H](NC(=O)c2ccc(N3CCN(CC4CCN(c5ccc6c(c5)C(=O)N(C5CCC(=O)NC5=O)C6=O)CC4)CC3)cc2)C(C)(C)[C@H]1Oc1ccc(C#N)c(Cl)c1` (some centres not stated), the inhibition in vivo at 10 mg/kg in data set [1] was greater than 50%; in the data set with VCaP [18], 46%; in data set [21] it was greater than 50%; in [22] it was greater than 50%. For the same molecule, the Activity entry in the data set with VCaP [2] was “Dose-Dependent Effect”; in the data set with LNCaP [7], “Dose-Dependent Effect”; in the data set on LNCaP [12], “Dose-Dependent Effect”; with VCaP [13], “Dose-Dependent Effect”; in data set [17] it was no more than 5%. Besides, the outcome in the data set with Mus musculus [3] and in the data set with Mus musculus [4] was Active. The time to peak (Tmax) in [5] came out at 4.7 h. The figures for the IC50 with LNCaP [6] and with VCaP [10] were 5 nM and 4 nM, respectively. For the same molecule, the inhibition in vivo at 40 mg/kg in the data set with VCaP [8] is 63%. The EC50 in data set [9] was 0.3 nM. In data set [11], this molecule returned an F of 67%. The Drug uptake in [14] was found to be 635 ng/g; in data set [15], 1510 ng/g. Also, the concentration at 6 h in data set [16] turned out to be 1510 ng/mL. Also, the inhibition in vivo at 20 mg/kg in the data set with VCaP [19] came to 69%. Further, the concentration at 24 h in [20] is 1660 ng/mL.

The record behind these values is ChEMBL document CHEMBL4842367, “Strategies toward Discovery of Potent and Orally Bioavailable Proteolysis Targeting Chimera Degraders of Androgen Receptor for the Treatment of Prostate Cancer” (J Med Chem, 2021).
